# Results from different studies.
# Lines come from different studies, so protocols differ.
# Target: Activin receptor type-1-like (ACVRL1, Homo sapiens, UniProt P37023)
Structure (SMILES),test,conditions,remaining binding [%]
O=C(NCCCN1CCOCC1)c1ccc(Nc2ncc(Cl)c(-c3ccc(Cl)s3)n2)cc1,"binding, competition with immobilised ligand",1 µM,100
Cc1c[nH]c2nccc(Oc3c(F)cc(Nc4cc(Cl)nc(N)n4)cc3F)c12,"cell-free assay, competition with immobilised ligand",0.1 µM,100
C[C@@H](c1ccc(-n2cnc3c(N)ncnc32)cc1)N1CCc2nn(C)c(Cc3ccccc3)c2C1=O,"binding, competition with immobilised ligand",0.1 µM,66
COc1ccnn2ncc(-c3ccnc(N(C)C)n3)c12,binding,1 µM,100
O=C(c1ccc(Nc2nccc(-c3cc4ccccc4s3)n2)cc1)N1CCC(N2CCCC2)CC1,"binding, competition with immobilised ligand",1 µM,100
Cc1cnn2ncc(-c3ccnc(N(C)C)n3)c2c1,binding,1 µM,91
Cc1cnc(Nc2ccc(C(=O)N3CCC(N4CCCC4)CC3)cc2)nc1-c1cc2ccccc2s1,"binding, competition with immobilised ligand",1 µM,100
CNC(=O)[C@@H]1CC[C@@H](n2c(-c3ccc4cnccc4c3)nc3ccc(C(=O)NCc4cccc(C(N)=O)c4)cc32)C1,"binding, competition with immobilised ligand",1 µM,68
NS(=O)(=O)c1cc(NC(=O)C2(c3ccccc3Cl)CC2)ccc1Oc1cccc(Cl)c1,"binding, competition with immobilised ligand",1 µM,45
C[C@@H]1CCN(c2nccc(-c3cnn4ncccc34)n2)C1,binding,1 µM,100
CC1=C(C#N)C(c2ccc3c(c2)c(NC(=O)c2ccccc2C)nn3C)C(C#N)=C(C)N1,"binding, competition with immobilised ligand",1 µM,97
CN(C)c1ncc(F)c(-c2cnn3ncccc23)n1,binding,1 µM,100
O=C(NCC1CCOCC1)c1n[nH]cc1NC(=O)c1c(F)cccc1F,"binding, competition with immobilised ligand",1 µM,94
CCN1CCN(Cc2ccc(C(=O)Nc3ccc(C)c(Oc4ccc5c(c4)CC(=O)N5)c3)cc2C(F)(F)F)CC1,"binding, competition with immobilised ligand",1 µM,100
CC(=O)N1CCC(c2ccc(C(=O)NC3=NCCN3)cc2C(F)(F)F)CC1,"binding, competition with immobilised ligand",1 µM,100
COc1cnc(Nc2cccc(S(N)(=O)=O)c2)nc1N1CCN(c2ccccc2)CC1,"binding, competition with immobilised ligand",1 µM,98
CN(CCCC(F)(F)F)c1nccc(-c2cnn3ncccc23)n1,binding,1 µM,68
CCOCCn1cc(C(=O)Nc2ccc(-n3nc(-c4cccnc4)cc3C(F)(F)F)cn2)ccc1=O,"cell-free assay, competition with immobilised ligand",1 µM,100
CN(C)c1nccc(-c2cnc3ncccn23)n1,binding,1 µM,100
CCc1ccccc1C(=O)Nc1n[nH]c2c(C)c(F)c(C3C(C#N)=C(C)N(C)C(C)=C3C#N)cc12,"binding, competition with immobilised ligand",1 µM,75
N[C@H]1CCN(c2nccc(-c3cnn4ncccc34)n2)C1,binding,1 µM,97
CCCCN(CCCC)C(=O)CN1C[C@@H](c2cc(OC)c3c(c2)OCO3)[C@H](C(=O)O)[C@H]1CC(C)(C)CCC,"cell-free assay, competition with immobilised ligand",1 µM,99.4
